Measured values taken from article PMC5648746 (Clinical Pharmacokinetics, 2017).

How the values were obtained:
[1] = test system: patients with multiple myeloma; details: ixazomib plus lenalidomide-dexamethasone vs placebo plus lenalidomide-dexamethasone, TOURMALINE-MM1; cited from earlier work
[2] = single oral dose of radio-labelled ixazomib, five patients with advanced cancer; cited from earlier work
[3] = Individual predicted exposure; type: in vivo, human; details: oral ixazomib; figure value with 95% CI
[4] = cited from earlier work
[5] = Western patients, weekly dose; cited from earlier work
[6] = previous population PK analysis, four phase I studies; cited from earlier work
[7] = test system: human cDNA-expressed CYP isozymes; details: clinically relevant ixazomib concentrations; cited from earlier work
[8] = Population pharmacokinetic analysis; type: in vivo, human
Outline: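 Plasma from 755 adults with advanced haematologic or non-haematologic malignancies given oral (BSA-based or fixed) or IV (BSA-based) doses, weekly (28-day cycle) or twice-weekly (21-day cycle); sampled pre-dose and post-dose. LC-MS/MS with 13C9-labelled internal standard, linear 0.5–500 ng/mL. Three-compartment model, first-order absorption with lag; additive log-scale residual error; stepwise covariate selection, p = 0.01 plus ≥10% variance reduction.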

[9] = after a high-calorie high-fat meal; cited from earlier work
[10] = cited from earlier work; remark: listed apart in the source
[11] = typical (population) parameter estimates

SMILES: CC(C)C[C@H](NC(=O)CNC(=O)c1cc(Cl)ccc1Cl)B(O)O [ixazomib]
- Improvement in progression-free survival [1]: 35%
- Administered radioactivity excreted in feces [2]: 22%
- Administered radioactivity excreted in urine [2]: 62%
- Percent change in mean AUC∞, Asian race relative to White race [3]: 35%
- Dose dependence of exposure (AUC) [4]: dose-proportional increases in exposure
- Accumulation ratio for AUC ([4]; once-weekly repeat-dose administration): approximately 2
- Median time to maximum plasma concentration ([4]; post-dose, oral): 1 h
- Maximum tolerated dose [5]: 5.5 mg
- Estimated absolute bioavailability [6]: 60%
- Contribution of specific CYP isozymes to ixazomib metabolism [7]: no specific CYP isozyme predominantly contributed
- Inter-individual variability on log CL ([8]; % coefficient of variation): 44%
- Inter-individual variability on log F ([8]; % coefficient of variation): 73%
- Inter-individual variability on log V4 ([8]; % coefficient of variation): 79%
- Change in V4 at the 5th percentile of BSA relative to median BSA ([8]; BSA 1.5 m^2 vs median 1.87 m^2): −37%
- Change in V4 at the 95th percentile of BSA relative to median BSA ([8]; BSA 2.25 m^2 vs median 1.87 m^2): +46%
- Impact of BSA on CL ([8]; BSA had a small effect on V4): did not impact CL
- Effect of age on ixazomib PK parameters ([8]; age 23–91 years): not found to have a clinically relevant effect
- Correlation between log CL and log F (random effects) ([8]; coefficient of correlation): 82%
- Impact of BSA on V4 (V4[BSA]), estimate ([8]; covariate coefficient of power function): 2.06
- Absorption lag time (TLAG), untransformed parameter ([8]; final model): 13 min
- Absorption rate constant (Ka), untransformed parameter ([8]; final model): 0.34 h⁻¹
- Volume of the first peripheral compartment (V3), untransformed parameter ([8]; final model): 309 L
- Volume of the second peripheral compartment (V4), untransformed parameter ([8]; final model, at median BSA): 205 L
- Impact of CrCl and total bilirubin on ixazomib pharmacokinetics ([8]; mild or moderate renal impairment (CrCl 30–90 mL/min), mild hepatic impairment): neither CrCl nor total bilirubin had any clinically relevant impact
- Absorption rate constant (log Ka), estimate ([8]; raw NONMEM estimate, log scale): −1.09
- Volume of the first peripheral compartment (log V3), estimate ([8]; raw NONMEM estimate, log scale): 5.73
- Volume of the second peripheral compartment (log V4), estimate ([8]; raw NONMEM estimate, log scale): 5.32
- Population estimate of steady-state volume of distribution [8, 11]: 527 L
- Population estimate of t1/2,γ [8, 11]: 224 h
- Reduction in peak plasma concentration with food [9]: 69%
- Reduction in total systemic exposure (AUC) with food [9]: 28%
- Decrease in systemic exposure (AUC) of ixazomib with rifampin ([10]; co-administration of strong pleiotropic PXR-mediated inducer rifampin): 74%
- Effect of the strong CYP3A inhibitor clarithromycin on ixazomib pharmacokinetics ([10]; controlled phase I clinical study): absence of an effect
